The results in this text go back to ChEMBL document CHEMBL1649517, “Effect of MexXY overexpression on ceftobiprole susceptibility in Pseudomonas aeruginosa” (2009).

Values after ≈ are worked out from the molar mass of the structure shown.

Assay [1] has as its system Pseudomonas aeruginosa. The experiment in a line: Antimicrobial activity against Pseudomonas aeruginosa isolate OC17355 harboring plasmid JAK16 expressing mexXY gene by broth microdilution method. It is filed as functional. The procedure, abridged: (§1)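 CLSI broth microdilution MIC on P. aeruginosa transformants. Plasmids (control vector pJAK16, pMexXY or cloned mexZ repressor; 200 ng) were electroporated into fresh electrocompetent cells, and transformants were selected on Mueller-Hinton plates with chloramphenicol 200 or 400 μg/ml. Cultures were kept in chloramphenicol 200 μg/ml to maintain the plasmid, with 1 mM IPTG to induce the cloned gene.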
(In general: Dilution methods test growth across graded concentrations, often in twofold steps.)

The subject of assay [2] is Pseudomonas aeruginosa. Briefly: Antimicrobial activity against Pseudomonas aeruginosa isolate OC17349 on day 4 by broth microdilution method. As to conditions: isolate OC17349, 96 h. It is filed as functional. The procedure, abridged:
(§2)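 Clinical P. aeruginosa isolates, baseline and posttreatment, collected in ceftobiprole phase III clinical trials. MICs were measured by CLSI broth microdilution.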

Assay [3] concerns Pseudomonas aeruginosa. The experiment in a line: Antimicrobial activity against Pseudomonas aeruginosa isolate OC14551 by broth microdilution method. It is filed as functional. The procedure, abridged: as §2
Assay [4] has as its system Pseudomonas aeruginosa. Briefly: Antimicrobial activity against Pseudomonas aeruginosa isolate OC16827 on day 14 by broth microdilution method. It is filed as functional. As to conditions: isolate OC16827, 336 h. A digest of the protocol: as §2
The test system of assay [5] is Pseudomonas aeruginosa. Briefly: Antimicrobial activity against Pseudomonas aeruginosa isolate OC16827 after end of treatment by broth microdilution method. It is filed as functional. A digest of the protocol:
as §2

Assay [6] has as its system Pseudomonas aeruginosa. Briefly: Antimicrobial activity against Pseudomonas aeruginosa isolate OC16830 harboring plasmid JAK16 expressing mexXY gene by broth microdilution method. It is filed as functional. The procedure, abridged: as §1
Assay [7] has as its system Pseudomonas aeruginosa. The experiment in a line: Antimicrobial activity against Pseudomonas aeruginosa isolate OC17355 harboring plasmid MexZ expressing mexXY gene by broth microdilution method. It is filed as functional. The procedure, abridged: as §1
In assay [8] the test system is Pseudomonas aeruginosa. Briefly: Antimicrobial activity against Pseudomonas aeruginosa isolate OC14551 harboring plasmid MexZ expressing mexXY gene by broth microdilution method. It is filed as functional. The procedure, abridged: as §1
Assay [9] relates to Pseudomonas aeruginosa. The experiment in a line: Antimicrobial activity against Pseudomonas aeruginosa isolate OC14551 harboring plasmid JAK16 expressing mexXY gene by broth microdilution method. It is filed as functional. The procedure, abridged:
as §1

Assay [10] deals with Pseudomonas aeruginosa. The experiment in a line: Antimicrobial activity against Pseudomonas aeruginosa isolate OC14805 after 7 to 14 days by broth microdilution method. It is filed as functional. The procedure, abridged: as §2
Assay [11] has as its system Pseudomonas aeruginosa. The experiment in a line: Antimicrobial activity against Pseudomonas aeruginosa isolate OC16827 harboring plasmid JAK16 expressing mexXY gene by broth microdilution method. It is filed as functional. A digest of the protocol:
as §1

Assay [12] has as its system Pseudomonas aeruginosa. The experiment in a line: Antimicrobial activity against Pseudomonas aeruginosa PAO1 harboring plasmid MexXY expressing mexXY gene by broth microdilution method. It is filed as functional. A digest of the protocol: as §1
The subject of assay [13] is Pseudomonas aeruginosa. The experiment in a line: Antimicrobial activity against Pseudomonas aeruginosa isolate OC14812 by broth microdilution method. It is filed as functional. The procedure, abridged: as §2
In assay [14] the test system is Pseudomonas aeruginosa. The experiment in a line: Antimicrobial activity against Pseudomonas aeruginosa PAO1 harboring plasmid JAK16 expressing mexXY gene by broth microdilution method. It is filed as functional. A digest of the protocol: as §1
In assay [15] the test system is Pseudomonas aeruginosa. Briefly: Antimicrobial activity against Pseudomonas aeruginosa isolate OC14552 by broth microdilution method. It is filed as functional. The procedure, abridged: as §2
In assay [16] the test system is Pseudomonas aeruginosa. Briefly: Antimicrobial activity against Pseudomonas aeruginosa isolate OC16827 harboring plasmid MexXY expressing mexXY gene by broth microdilution method. It is filed as functional. A digest of the protocol:
as §1

The test system of assay [17] is Pseudomonas aeruginosa. Briefly: Antimicrobial activity against Pseudomonas aeruginosa isolate OC14552 on day 4 by broth microdilution method. It is filed as functional. As to conditions: isolate OC14552, 96 h. A digest of the protocol: as §2
Assay [18] concerns Pseudomonas aeruginosa. Briefly: Antimicrobial activity against Pseudomonas aeruginosa isolate OC16827 by broth microdilution method. It is filed as functional. The procedure, abridged: as §2
In assay [19] the test system is Pseudomonas aeruginosa. Briefly: Antimicrobial activity against Pseudomonas aeruginosa isolate OC14812 harboring plasmid JAK16 expressing mexXY gene by broth microdilution method. It is filed as functional. A digest of the protocol:
as §1

Assay [20] relates to Pseudomonas aeruginosa. The experiment in a line: Antimicrobial activity against Pseudomonas aeruginosa isolate OC16830 by broth microdilution method. It is filed as functional. A digest of the protocol: as §2
For assay [21], the system named is Pseudomonas aeruginosa. The experiment in a line: Antimicrobial activity against Pseudomonas aeruginosa isolate OC14805 after > 14 days by broth microdilution method. It is filed as functional. As to conditions: isolate OC14805, 336 h. The procedure, abridged: as §2
Assay [22] relates to Pseudomonas aeruginosa. Briefly: Antimicrobial activity against Pseudomonas aeruginosa PAO1 harboring plasmid MexZ expressing mexXY gene by broth microdilution method. It is filed as functional. The procedure, abridged:
as §1

In assay [23] the test system is Pseudomonas aeruginosa. The experiment in a line: Antimicrobial activity against Pseudomonas aeruginosa isolate OC14551 on day 8 by broth microdilution method. As to conditions: isolate OC14551, 192 h.
Assay [24] deals with Pseudomonas aeruginosa. The experiment in a line: Antimicrobial activity against Pseudomonas aeruginosa isolate OC14805 on day 4 by broth microdilution method. It is filed as functional. As to conditions: isolate OC14805, 96 h. The procedure, abridged: as §2
In assay [25] the test system is Pseudomonas aeruginosa. Briefly: Antimicrobial activity against Pseudomonas aeruginosa isolate OC14805 by broth microdilution method. It is filed as functional. A digest of the protocol:
as §2

Assay [26] deals with Pseudomonas aeruginosa. Briefly: Antimicrobial activity against Pseudomonas aeruginosa isolate OC17349 after 7 to 14 days by broth microdilution method. It is filed as functional. The procedure, abridged:
as §2

The subject of assay [27] is Pseudomonas aeruginosa. Briefly: Antimicrobial activity against Pseudomonas aeruginosa isolate OC17349 after end of treatment by broth microdilution method. It is filed as functional. A digest of the protocol:
as §2

Assay [28] concerns Pseudomonas aeruginosa. The experiment in a line: Antimicrobial activity against Pseudomonas aeruginosa isolate OC17355 by broth microdilution method. It is filed as functional. The procedure, abridged: as §2
The subject of assay [29] is Pseudomonas aeruginosa. The experiment in a line: Antimicrobial activity against Pseudomonas aeruginosa isolate OC16827 harboring plasmid MexZ expressing mexXY gene by broth microdilution method.
Assay [30] deals with Pseudomonas aeruginosa. Briefly: Antimicrobial activity against Pseudomonas aeruginosa isolate OC16830 harboring plasmid MexZ expressing mexXY gene by broth microdilution method.
For assay [31], the system named is Pseudomonas aeruginosa. Briefly: Antimicrobial activity against Pseudomonas aeruginosa isolate OC14812 harboring plasmid MexZ expressing mexXY gene by broth microdilution method. It is filed as functional. The procedure, abridged: as §1
Assay [32] relates to Pseudomonas aeruginosa. The experiment in a line: Antimicrobial activity against Pseudomonas aeruginosa isolate OC17349 by broth microdilution method. It is filed as functional. The procedure, abridged: as §2

As usually defined, the MIC is the lowest concentration found to suppress growth. For the compound `Nc1nc(/C(=N/O)C(=O)N[C@@H]2C(=O)N3C(C(=O)O)=C(/C=C4\CCN([C@@H]5CCNC5)C4=O)CS[C@H]23)ns1` [CEFTOBIPROLE], the MIC in the assay with Pseudomonas aeruginosa [1] was found to be 8 mg/L (≈ 15 µM); in the assay with Pseudomonas aeruginosa [2], 16 mg/L (≈ 29.9 µM); in the assay on Pseudomonas aeruginosa [3], 16 mg/L (≈ 29.9 µM); in the assay with Pseudomonas aeruginosa [4], 16 mg/L (≈ 29.9 µM); in the assay with Pseudomonas aeruginosa [5] it was 16 mg/L (≈ 29.9 µM); against Pseudomonas aeruginosa [6] it was 16 mg/L (≈ 29.9 µM). Also, the MIC in the assay on Pseudomonas aeruginosa [7] came to 2 mg/L (≈ 3.74 µM); in the assay on Pseudomonas aeruginosa [8], 4 mg/L (≈ 7.48 µM); with Pseudomonas aeruginosa [9], 16 mg/L (≈ 29.9 µM); in the assay with Pseudomonas aeruginosa [10] it was 16 mg/L (≈ 29.9 µM); in the assay on Pseudomonas aeruginosa [11], 4 mg/L (≈ 7.48 µM); with Pseudomonas aeruginosa [12] it was 32 mg/L (≈ 59.9 µM). Besides, the MIC against Pseudomonas aeruginosa [13] turned out to be 16 mg/L (≈ 29.9 µM); in the assay with Pseudomonas aeruginosa [14] it was 4 mg/L (≈ 7.48 µM); with Pseudomonas aeruginosa [15], 4 mg/L (≈ 7.48 µM); in the assay with Pseudomonas aeruginosa [16], 16 mg/L (≈ 29.9 µM); in the assay with Pseudomonas aeruginosa [17] it was 4 mg/L (≈ 7.48 µM); against Pseudomonas aeruginosa [18], 4 mg/L (≈ 7.48 µM). Moreover, the MIC in the assay with Pseudomonas aeruginosa [19] was found to be 16 mg/L (≈ 29.9 µM); against Pseudomonas aeruginosa [20] it was 16 mg/L (≈ 29.9 µM); against Pseudomonas aeruginosa [21], 16 mg/L (≈ 29.9 µM); with Pseudomonas aeruginosa [22], 1 mg/L (≈ 1.87 µM); in the assay with Pseudomonas aeruginosa [23], 16 mg/L (≈ 29.9 µM); in the assay on Pseudomonas aeruginosa [24] it was 4 mg/L (≈ 7.48 µM). The MIC against Pseudomonas aeruginosa [25] was 2 mg/L (≈ 3.74 µM); in the assay on Pseudomonas aeruginosa [26], 16 mg/L (≈ 29.9 µM); against Pseudomonas aeruginosa [27] it was 16 mg/L (≈ 29.9 µM); with Pseudomonas aeruginosa [28] it was 16 mg/L (≈ 29.9 µM); with Pseudomonas aeruginosa [29], 1 mg/L (≈ 1.87 µM); in the assay on Pseudomonas aeruginosa [30], 1 mg/L (≈ 1.87 µM). Besides, the results for the MIC with Pseudomonas aeruginosa [31] and with Pseudomonas aeruginosa [32] were 2 mg/L (≈ 3.74 µM) and 4 mg/L (≈ 7.48 µM), respectively.
As to `O=C(O)c1cn(C2CC2)c2cc(N3CCNCC3)c(F)cc2c1=O` [CIPROFLOXACIN], the MIC in the assay on Pseudomonas aeruginosa [1] is 4 mg/L (≈ 12.1 µM); with Pseudomonas aeruginosa [7], 1 mg/L (≈ 3.02 µM); against Pseudomonas aeruginosa [12], 1 mg/L (≈ 3.02 µM); with Pseudomonas aeruginosa [13], 1 mg/L (≈ 3.02 µM); against Pseudomonas aeruginosa [15], 0.12 mg/L (≈ 0.362 µM); in the assay with Pseudomonas aeruginosa [19], 1 mg/L (≈ 3.02 µM). The MIC in the assay with Pseudomonas aeruginosa [22] is 0.12 mg/L (≈ 0.362 µM); in the assay with Pseudomonas aeruginosa [28] it was 4 mg/L (≈ 12.1 µM); against Pseudomonas aeruginosa [29], 0.12 mg/L (≈ 0.362 µM); in the assay on Pseudomonas aeruginosa [30], 0.12 mg/L (≈ 0.362 µM); against Pseudomonas aeruginosa [32] it was 4 mg/L (≈ 12.1 µM).
As for GENTAMICIN, the MIC worked out at 16 mg/L against Pseudomonas aeruginosa [1]; 4 mg/L with Pseudomonas aeruginosa [3]; 8 mg/L with Pseudomonas aeruginosa [6]; 0.25 mg/L in the assay on Pseudomonas aeruginosa [7]; 4 mg/L in the assay with Pseudomonas aeruginosa [8]; 8 mg/L in the assay with Pseudomonas aeruginosa [9]. In addition, the MIC in the assay with Pseudomonas aeruginosa [11] was determined as 4 mg/L; in the assay on Pseudomonas aeruginosa [13], 8 mg/L; in the assay with Pseudomonas aeruginosa [14], 4 mg/L; against Pseudomonas aeruginosa [15], 4 mg/L; with Pseudomonas aeruginosa [18], 4 mg/L; against Pseudomonas aeruginosa [19] it was 8 mg/L. Moreover, the MIC against Pseudomonas aeruginosa [20] was 8 mg/L; against Pseudomonas aeruginosa [22], 0.25 mg/L; against Pseudomonas aeruginosa [25], 2 mg/L; in the assay on Pseudomonas aeruginosa [28] it was 4 mg/L; against Pseudomonas aeruginosa [31] it was 2 mg/L; against Pseudomonas aeruginosa [32], 4 mg/L.
